PMC5034805 (Journal of Clinical Pharmacology, 2015)
“Also recorded” adds a separate entry of the source. Like-named read-outs stand apart in the source and are kept apart here.

Experiments:
[1] = Ketoconazole drug–drug interaction study: romidepsin plasma pharmacokinetics; assay type: in vivo, human (patients with advanced cancer)
[2] = system: CYP2B6; conditions: at plasma concentrations that are effective; cited from earlier work
[3] = Safety evaluation in the rifampin interaction study; assay type: in vivo, human (patients with advanced cancer); conditions: in two patients; romidepsin 14 mg/m^2 with rifampin 600 mg
Method in brief: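 Antiemetic prophylaxis; K or Mg supplemented below 3.8 or 0.85 mmol/L. Monitoring through closeout (days 15–20): AE type, severity and relatedness, examinations, vital signs, ECGs, concomitant medications, clinical labs. Summarised descriptively.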

[4] = system: P‐glycoprotein (P‐gp); conditions: in vitro; cited from earlier work
[5] = system: BCRP; conditions: in vitro; cited from earlier work
[6] = patients with CTCL or PTCL; cited from earlier work
[7] = system: CYP1A1; conditions: at plasma concentrations that are effective; cited from earlier work
[8] = system: CYP enzymes; conditions: at plasma concentrations that are effective; cited from earlier work
[9] = system: hepatocytes; conditions: cited from earlier work
[10] = cited from earlier work
[11] = Rifampin drug–drug interaction study: romidepsin plasma pharmacokinetics; assay type: in vivo, human (patients with advanced cancer)
[12] = system: α1‐acid‐glycoprotein; conditions: primarily to α1-acid-glycoprotein; cited from earlier work
[13] = Safety evaluation in the ketoconazole interaction study; assay type: in vivo, human (patients with advanced cancer)
[14] = system: CYP3A4; conditions: at plasma concentrations that are effective; cited from earlier work
[15] = system: CYP3A; conditions: strong inhibitor of CYP3A; cited from earlier work
[16] = coadministration with ketoconazole vs alone
[17] = human, plasma, intravenous, 8 mg/m2
[18] = coadministration with rifampin 600 mg vs alone
[19] = human, plasma, intravenous, 14 mg/m2

In the case of `C/C=C1\NC(=O)[C@H]2CSSCC/C=C/[C@H](CC(=O)N[C@H](C(C)C)C(=O)N2)OC(=O)[C@H](C(C)C)NC1=O` [Romidepsin], the “Increase of mean romidepsin Cmax” value ([1]; coadministration with ketoconazole 400 mg vs alone) is reported as ~10%, the “Change of romidepsin clearance” value [1, 16] is reported as “decreased” and the “Change of romidepsin volume of distribution” value [1, 16] is reported as “decreased”. For the same molecule, the Tmax [1, 17] was 3.5 h, the Vd [1, 17] was 236 L and the clearance [1, 17] was 282 mL/min. It also gave a half-life [1, 17] of 9.7 h, an AUC(0-inf) ([1]; human, plasma, iv, 8 mg/m^2) of 915 ng·h/mL and a Cmax ([1]; human, plasma, iv, 8 mg/m^2) of 229 ng/mL. The “Median Difference of Tmax” value ([1]; romidepsin + ketoconazole vs romidepsin alone, Hodges-Lehmann estimate) was 0, the “Induction of CYP2B6” value [2] was “nor is it an inducer” and the “Treatment-emergent SAEs” value [3] was 8. The “Substrate of the efflux transporter P-glycoprotein (P-gp)” value [4] was “substrate”, the “Substrate of BCRP” value [5] was “not a substrate” and the “Effect of polymorphic variants of CYP3A on systemic exposure” value [6] was “did not affect”. The “Induction of CYP1A1” value [7] was “nor is it an inducer”, the “Inhibition of CYP enzymes” value [8] was “does not inhibit” and the Uptake into hepatocytes [9] was “actively taken up into the liver; also recorded: active process”. For the same molecule, the “Maximal tolerated dose (MTD)” value ([10]; given on days 1, 8, and 15 of a 28-day cycle) was 13.3 mg/m^2, the “Maximal tolerated dose (MTD)” value ([10]; given on days 1 and 5 in a 21-day cycle) was 17.8 mg/m^2 and the Dose-limiting toxicities ([10]; phase 1 dose escalation) was “fatigue, nausea, vomiting, thrombocytopenia (transient and grade 3) and neutropenia”. The “Decrease of romidepsin clearance” value [11, 18] was “approximately 44%”, the “Decrease of romidepsin volume of distribution” value [11, 18] was ~52% and the “Increase of mean romidepsin Cmax” value [11, 18] was ~60%. It also gave a Tmax [11, 19] of 2.98 h, a Vd [11, 19] of 162 L and a clearance [11, 19] of 193 mL/min. For the same molecule, the half-life [11, 19] was 9.7 h, the AUC(0-inf) ([11]; human, plasma, iv, 14 mg/m^2) was 2230 ng·h/mL and the Cmax ([11]; human, plasma, iv, 14 mg/m^2) was 571 ng/mL. The Protein binding [12] was “highly protein bound”, the “Deaths during the treatment period” value ([13]; romidepsin 8 mg/m^2 with ketoconazole 400 mg) was “No deaths” and the “Induction of CYP3A4” value [14] was “nor is it an inducer”.

For `CC(=O)N1CCN(c2ccc(OCC3COC(Cn4ccnc4)(c4ccc(Cl)cc4Cl)O3)cc2)CC1` (centres unmarked) [ketoconazole], the “Increases in liver enzymes AST or ALT” value ([13]; ketoconazole 400 mg daily days 4-8 with romidepsin 8 mg/m^2) is listed as “not observed” and the “Increase of AUC of CYP3A substrates” value [15] is listed as ≥ 5 fold.
